Assay outcomes: PubChem BioAssay, several laboratories
SR-BI DiI inh: inhibitors of mouse SR-BI mediated HDL lipid uptake. Q61009. ldlA[mSR-BI] CHO cells, DiI-HDL uptake fluorescence, 3 h. inhibition, % at 12.5 µM. 320,000 tested, 0.96% active;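 active = mean replicate inhibition of at least 70% and a set share of replicates each scoring 70 or more; inconclusive = meets just one of the two criteria; inactive = fails both criteria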;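 also: 0% = median of neutral control wells and 100% = median of positive control wells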
AHR activator: human AHR activation; AHR-responsive luciferase reporter cells, luminescence; 320,000 tested, 2.5% active; P35869; activation, % at 5 µM; in the data active = activation above about 47%;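 also: 0% = vehicle wells and 100% = reference agonist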
GASC-1 inh: inhibitors of human GASC-1 (JMJD2C) demethylase; GST-JMJD2C(1-420) H3K9me3 demethylation, DELFIA europium; inhibition, % at 2.35 µM; 330,000 tested, 0.069% active; AID 2099;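 active = more than half of a compound's replicate wells show inhibition beyond 50%, single wells judged on their own value; inconclusive = some, but no more than half, of replicates pass 50% inhibition; inactive = no replicate passes 50% inhibition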;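 also: signal counts dimethyl H3K9 product captured on neutravidin plate; 0% = median of DMSO wells and 100% = 0.3 times that DMSO median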
Target sequence (Q9H3R0 1-420 limits assumed): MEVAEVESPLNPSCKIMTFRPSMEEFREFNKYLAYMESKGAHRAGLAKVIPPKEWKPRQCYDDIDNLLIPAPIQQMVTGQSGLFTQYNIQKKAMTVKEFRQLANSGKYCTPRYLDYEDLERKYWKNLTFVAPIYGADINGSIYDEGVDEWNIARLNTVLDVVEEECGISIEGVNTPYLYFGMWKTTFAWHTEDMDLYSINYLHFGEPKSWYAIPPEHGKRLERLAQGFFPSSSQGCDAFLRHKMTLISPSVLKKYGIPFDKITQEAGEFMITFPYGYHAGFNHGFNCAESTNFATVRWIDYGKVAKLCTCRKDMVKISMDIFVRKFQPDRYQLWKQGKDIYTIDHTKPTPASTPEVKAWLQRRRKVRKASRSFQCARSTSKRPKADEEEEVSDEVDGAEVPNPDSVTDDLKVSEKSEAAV
FXN GAA850 act: increases GAA850 frataxin promoter reporter activity. activation, % at 6 µM. 360,000 tested, 0.56% active. HEK293 lucGAA850 FXN promoter luciferase reporter, 24 h; percent of 10 µM SAHA response;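 active = activation above the average of all compounds screened plus 3 SD, cutoff fixed separately per campaign, cut at about 7.5% in these data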;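 also: 0% = DMSO wells and 100% = 10 µM SAHA wells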
SR-BI uptake up: activators of SR-BI mediated HDL lipid uptake; activation, % at 12.5 µM; 320,000 tested, 0.096% active; AID 504775; CHO ldlA[mSR-BI] cells, DiI-HDL uptake fluorescence, 3 h; 100 = double the neutral-control signal;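 active = mean replicate activation of at least 60% and every replicate at or above 60%; inconclusive = mean or all-replicate condition met, but not both; inactive = mean below 60% and not all replicates reaching 60%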;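 also: 0% = median plate neutral-control signal and 100% = twice that signal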
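material = CHO ldlA[mSR-BI] cells | medium = Ham's F12 with 0.5% BSA, HEPES 25 mM, pH 7.4 | reagent = fluorescent DiI-HDL, 10 µg/mL final | compound dosing = single-point compound dose | incubation = 3 h, 37 °C | measured by = bottom-read fluorescence, 550/595 nm | measure = HDL uptake via cellular fluorescence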
An asterisk follows results filed as active; ? = inconclusive; nt = no result given. Sampled rows, rich in hits. Any-hit rate of the full collection: about 3.7%.

SMILES	SR-BI DiI inh	AHR activator	GASC-1 inh	FXN GAA850 act	SR-BI uptake up
O=C(NCCCNC(=O)c1ccco1)c1ccc(F)cc1	nt	-1	12	1	nt
CC(C)CN1C(=O)C(=O)N(CC(=O)c2ccc3c(c2)OCO3)C1=O	9	1	0	1	-9
CC(C)NC(=O)Cn1c(=O)n(CC(=O)N2CCCCC2)c(=O)c2sccc21	-30	1	-7	0	30
Cc1ccc(C)c(Cn2c(O)c(N=NC(=S)Nc3ccccc3F)c3ccccc32)c1	84*	1	-11	0	-84
Cc1ccc(C(=O)N/C(=C\c2ccc(-c3ccccc3[N+](=O)[O-])o2)C(=O)NCCN(C)C)cc1	9	52*	50	0	-9
NC(=O)c1ccc(Cn2c(C(=O)c3cc(Cl)c(N)c(Cl)c3)c3ccccc3[n+]2[O-])cc1	4	78*	-3	-1	-4
Cc1c(-c2nc3ccccc3[nH]2)cnn1C	-29	-1	-1	2	29
COc1ccc(/C=C(/C#N)C(=O)Nc2ccccc2C)cc1C(=O)O	-7	0	0	0	7
Nc1nc(NCc2ccccc2)nc(Nc2ccc(F)cc2)c1[N+](=O)[O-]	23	103*	3	3	-23
Cc1cccc(NC(=S)NC(=O)c2cccs2)n1	-25	24	-1	3	25
Cc1[nH]c2ccccc2c1/C=N/Nc1ccc([N+](=O)[O-])cc1S(=O)(=O)Nc1ccc(Cl)cc1	83*	0	21	-3	-83
Cc1cc2nc(-c3ccc(SCC(=O)N4CCN(C(=O)c5ccco5)CC4)nc3)[nH]c2cc1C	55	33	-7	0	-55
Cc1ccc(-n2nc(C)c3c2OC(N)=C(C#N)C3c2cccs2)cc1 (configuration not stated)	-35	68*	-2	-3	35
CCCc1cc2c(=O)c(-c3ccccn3)c(C)oc2cc1O	-6	65*	0	0	6
O=C(c1cc(=O)[nH]c2ccccc12)N1CCN(c2ccc([N+](=O)[O-])cc2)CC1	nt	2	-7	-2	nt
Cc1ccc(NC(=S)Nc2ccccn2)cc1C	9	32	6	6	-9
Cc1cccc(-n2nnc3cnn(C)c3c2=O)c1	4	60*	2	1	-4
Cc1nc(N2CCCCC2)c2c(C)c(C(=O)Nc3ccc4c(c3)OCCO4)sc2n1	77*	-5	1	-1	-77
O=S(=O)(c1cccc2cccc(Cl)c12)N1CCCC1	6	-1	-9	4	-6
COc1cc(/C=C2/SC(=S)N(CC(=O)Nc3cccnc3)C2=O)cc(OC)c1OC	45	51*	-2	1	-45
CCOC(=O)N1CCN(C(=O)c2cc(COc3c(F)cccc3F)on2)CC1	-10	9	10	0	10
Cc1[nH]n(-c2ccccc2)c(=O)c1N=Nc1ccc(F)cc1	44	65*	5	1	-44
CCOC(=O)c1c(NC(=S)NCCc2ccccc2)sc2c1CC(C(C)C)OC2 (configuration not stated)	-5	1	6	2	5
Cc1cc2nc(C3CCN(Cc4nnnn4Cc4ccccc4)CC3)[nH]c2cc1C	14	54*	-2	-2	-14
COc1ccc(-c2nc3cnccn3c2NCc2ccccc2)cc1SC1CCCCC1	19	50*	-7	-2	-19
SMILES	SR-BI DiI inh	AHR activator	GASC-1 inh	FXN GAA850 act	SR-BI uptake up
CCN(CC)S(=O)(=O)c1ccc2[nH]c(=O)cc(C(=O)Nc3cccc(C(C)=O)c3)c2c1	-9	6	0	0	9
CCCOc1nc(SCCC)nc2c1cnn2-c1ccccc1	18	3	6	1	-18
COc1ccc(/C=C/C(=O)c2ccncc2)c2ccccc12	-33	53*	20	1	33
Cc1ccnc(NC(=O)c2cccc(NC(=O)c3ccc(Cl)c(Cl)c3)c2)c1	?	nt	nt	0	-74
Cc1cc(C)c(C#N)c(SCc2nc3ccccc3[nH]2)n1	20	68*	-4	6	-20
COc1ccccc1-c1nc(C(N)=O)c2[nH]c(=O)n(-c3cccc(C)c3)c2n1	-6	66*	-8	2	6
Cc1ccc(NC(=O)c2cncc(Br)c2)cc1S(=O)(=O)N(C)C	63	67*	2	6	-63
COc1ccc(OC)c(Nc2nc(-c3sc(NC(=O)CC(C)C)nc3C)cs2)c1	76*	73*	12	0	-76
O=C(c1ccccc1O)N1N=C(C(F)(F)F)CC1(O)c1ccc([N+](=O)[O-])cc1 (configuration not stated)	71*	8	21	0	-71
O=C(CN1C(=O)NC2(CCSC2)C1=O)NCc1ccccc1 (configuration not stated)	-9	1	-9	1	9
Oc1ccc(/C=N/NC(=S)Nc2cccnc2)cc1	nt	54*	-7	3	nt
Cc1c(N=NC2=C(O)CCCC2=O)c(=O)n(-c2ccccc2)n1C	-11	51*	1	0	11
C[C@H](CO)N1C[C@H](C)[C@@H](CN(C)Cc2ccc(-c3ccccc3)cc2)Oc2c(NS(=O)(=O)c3cn(C)cn3)cccc2C1=O	-27	-1	5	1	27
Cc1ccc(NC(=O)Nc2nnc(-c3ccccc3F)s2)cc1	1	0	-19	1	-1
O=S(=O)(c1ccccc1)c1cnc(-c2ccccc2)nc1N1CCCC1	85*	1	4	4	-85
CCOC(=O)C1CCN(C(=O)c2cc3cc(F)ccc3[nH]2)CC1	-5	nt	13	2	5
Cc1cc(N2C(=O)C(=O)/C(=C(/O)c3ccc(F)cc3)C2c2cccc(Br)c2)no1 (configuration not stated)	-4	2	56*	1	4
CCCS(=O)(=O)N1CCCC(C(=O)NCCc2ccc(OC)c(OC)c2)C1 (configuration not stated)	-39	0	0	0	39
O=C(Nc1ccc2ccccc2c1)c1ccccc1F	-4	13	13	3	4
CC(NC(=O)CN1CCN(C(=O)c2cccs2)CC1)c1ccc(F)cc1F (configuration not stated)	-13	0	9	2	13
COc1ccc2nc(C)cc(Sc3nc4ccccc4s3)c2c1	33	9	-3	-6	-33
CCOC(=O)c1sc2nc(-c3ccco3)c3c(c2c1N)CC(C)(C)OC3	75*	9	7	2	-75
Cc1ccc(NC(=O)C2C(=O)N(C)c3ccccc32)cc1 (configuration not stated)	-30	73*	2	1	30
CCc1nc2ccc(C(=O)NCCC(C)C)cn2c1N(C)Cc1ccc(OC)cc1	nt	nt	nt	-3	nt
O/N=C/C1=C(Cl)c2ccccc2CC1	-8	-1	-10	-1	8
COc1cc(OC)cc(C(=O)Nc2nc(CC(=O)NCCc3ccccc3)cs2)c1	81*	23	-7	-2	-81
COc1ccc(-c2cc(C(F)(F)F)n3nc(N)nc3n2)cc1	-1	-8	0	3	1
Cc1cc(N/N=C/c2ccc3c(c2)OCO3)nc2ccccc12	9	11	10	4	-9
COc1cc2c(cc1OC)-c1cc(Nc3ccc(C)cc3)nc(=O)n1CC2	22	25	-39	6	-22
O=C(Nc1ccncc1)C1CCC(CNS(=O)(=O)c2cccc3nsnc23)CC1 (configuration not stated)	-5	11	2	-1	5
